Screens as filed in PubChem BioAssay.
CHO parental Ca = signal in parental CHO cells, OX1R antagonist counter-screen; 0.63% of 330,000 active; inhibition, % at 5.6 µM; parental CHO-K1, ATP-induced calcium, Fluo-8 fluorescence;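 active = inhibition above that plate's mean sample inhibition plus 3 SD, cut at about 26% in these data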
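Measured by: calcium-sensitive Fluo-8 fluorescence / Test system: CHO parental line / Controls: ATP-challenged DMSO wells low, unchallenged DMSO wells high / Measure: % inhibition / Compound: single nominal dose of 5.6 µM per compound / Replicates: single well per compound, no replicates / Reagent: ATP as calcium-mobilizing challenge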
OXTR potentiator = potentiators of human oxytocin receptor; P30559; 0.061% of 320,000 active; CHO-OTR cells, Fluo-8 calcium fluorescence, potentiator mode; 0% = oxytocin EC15, 100% = EC100; activation, % at 3 µM; AID 2445;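 active = activation above that plate's cutoff, the mean activation of tested compounds plus 3 SD, cut at about 6.6% in these data, passing the limit was not always enough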
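Measured by – Fluo-8 calcium dye fluorescence · Test system – human OTR in CHO cells · Dosing – one concentration, 3.0 µM compound · Controls – EC15 oxytocin alone as 0%, 75 nM oxytocin as 100% · Evaluation – normalized max/min fluorescence ratio, % activation · Timing – 6 min pre-incubation, 100 s read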
OX1R antag-1 = antagonists of human orexin 1 receptor (OX1R) | O43613 | OX1R-expressing cells, FRET antagonist read-out | inhibition, % at 6.6 µM | 1.8% of 330,000 active | AID 485270; in the data active = inhibition mostly above about 38%, no sharp cut-off; inactive = mostly below about 40%
V1aR counter = V1a receptor agonism, counter-screen for OXTR agonists; activation, % at 3 µM; P37288; CHO-V1R cells, Fluo-8 calcium fluorescence, agonist mode; 0% DMSO, 100% 3 nM vasopressin; 0.25% of 320,000 active;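 active = activation above the mean activation of all tested compounds plus 3 SD, per screening run, cut at about 20% in these data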;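 note: signal is peak over basal fluorescence ratio across a 100 second FLIPR read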
Target sequence (P37288 whole entry, looked up): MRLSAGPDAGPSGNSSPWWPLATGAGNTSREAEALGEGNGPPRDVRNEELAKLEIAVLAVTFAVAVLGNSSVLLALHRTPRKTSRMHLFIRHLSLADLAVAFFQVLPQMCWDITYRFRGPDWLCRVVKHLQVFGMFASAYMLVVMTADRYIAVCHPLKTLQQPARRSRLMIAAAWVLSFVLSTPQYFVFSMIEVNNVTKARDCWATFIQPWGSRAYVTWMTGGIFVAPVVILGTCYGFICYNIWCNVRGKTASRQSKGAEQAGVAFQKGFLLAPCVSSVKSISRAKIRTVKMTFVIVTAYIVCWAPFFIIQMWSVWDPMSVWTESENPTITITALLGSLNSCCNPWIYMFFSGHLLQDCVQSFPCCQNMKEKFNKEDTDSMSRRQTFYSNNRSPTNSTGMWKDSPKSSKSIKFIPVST
OX1R antag-2 = antagonists of human orexin 1 receptor; AID 434989; O43613; inhibition, % at 5 µM; CHO/OX1R cells, Fluo-8 calcium fluorescence, orexin A; 0.43% of 330,000 active;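 active = inhibition above its plate's threshold, mean inhibition of all tested compounds on the plate plus 3 SD, cut at about 37% in these data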
OXTR ag = human OXTR agonism; activation, % at 3 µM; 0.32% of 320,000 active; CHO-OTR cells, Fluo-8 calcium fluorescence; normalized: DMSO 0%, oxytocin 100%; AID 2435;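 active = activation above the mean of all tested compounds plus 3 SD, cutoff set per screening run, cut at about 20% in these data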;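 note: peak over basal fluorescence ratio from a 100 s FLIPR kinetic read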
Hits are given with their value; - = inactive. This is a sample that favours compounds with a hit; in the whole collection about 2.6% have one here.

SMILES | CHO parental Ca | OXTR potentiator | OX1R antag-1 | V1aR counter | OX1R antag-2 | OXTR ag
CCc1nc2ccc(C(=O)Nc3ccc4c(c3)OCO4)cc2nc1CC | - | - | 35 | - | - | -
Cc1ccc(S(=O)(=O)N2[C@@H](c3ccc(F)cc3)C(C(=O)O)=CC[C@H]2c2ccc(C(C)C)cc2)cc1 | - | - | - | - | - | -
CCOc1cc(NC(=O)c2ccccc2OC)c(OCC)cc1NC(=O)c1ccccc1 | - | - | - | - | - | -
CCCCN(C(=O)c1ccc([N+](=O)[O-])o1)c1c(N)n(CCCC)c(=O)[nH]c1=O | - | - | 62 | - | - | -
O=C(COc1ccccc1[N+](=O)[O-])Nc1cccc(S(=O)(=O)NC2=NCCCCC2)c1 | - | - | - | - | - | -
CCCCSCCCNC(=O)CCCN1C(=O)c2ccccc2Sc2ncccc21 | - | - | - | - | - | -
CCc1nn(CC(=O)Nc2cc(C)ccc2C)c(=N)s1 | - | - | - | - | - | -
c1ccc(-c2c3ccccc3nc3[nH]c4ccccc4c23)cc1 | - | - | - | - | - | -
Cc1ccc(-c2nc3c(Cl)cc(Cl)cc3c(=O)n2O)cc1 | - | - | - | 66 | - | 23
Cc1ccc(C)c(N/C(N)=N/c2nc(C)cc(C)n2)c1 | - | - | - | 26.1 | 70.0 | 20.6
O=[N+]([O-])c1ccc(NC(=S)NCCc2ccc(Cl)cc2)cc1 | 68.6 | - | 70.5 | - | 64.0 | -
CCCCn1cc(C(=O)c2cc(Br)ccc2O)cc(C#N)c1=O | - | - | - | - | 44 | -
COc1ccc(COC(=O)c2ccc(C)c(S(=O)(=O)N3CCOCC3)c2)cc1F | - | - | - | - | - | -
Cc1cccc(OCCCCc2c(C)n[nH]c2C)c1C | 43 | - | - | - | - | -
CCc1cc2ccc(C)cc2nc1SCC(=O)c1ccc(NC(C)=O)cc1 | - | - | - | - | - | -
O=[N+]([O-])c1ccc2nc(N3CCCC3)sc2c1 | - | - | - | - | - | -
Fc1ccc(N2CCN(c3cnc4ccccc4n3)CC2)cc1 | - | - | - | - | - | -
CN(c1ccccc1)S(=O)(=O)c1nnc(NC(=O)C2CCCCC2)s1 | - | - | - | - | - | -
NS(=O)(=O)c1ccc(CCNC(=O)COC(=O)c2ccc([N+](=O)[O-])o2)cc1 | - | - | 44 | - | - | -
O=C(CN1CCN(S(=O)(=O)c2ccc(F)c(Cl)c2)CC1)N1CCNC1=O | - | - | - | - | - | -
COc1ccc(NC(=O)CCS(=O)(=O)c2cccc3nonc23)cc1Cl | - | - | - | - | - | -
Cc1ccc(F)cc1N=Cc1c(O)c2ccccc2oc1=O | - | - | 58.2 | - | - | -
CC[C@H](C)[C@@H]1NC(=O)c2cc([N+](=O)[O-])cc(I)c2SC[C@@H](C(N)=O)NC(=O)[C@H](CCCCN)NC1=O | - | - | 61 | - | - | -
S=C(Nc1ccc(Cl)c(Cl)c1)NC1CCCCC1 | 38 | - | 59 | - | - | -
CCCOC(=O)c1ccc(NC(=O)c2ccccc2OC)cc1 | - | - | 76 | - | - | -
Cc1cc(C(=O)N/N=C/c2ccc(-c3ccccc3Cl)o2)n[nH]1 | - | - | 70 | - | - | -
Cc1ccnc(NC(=O)CNC(=O)Cc2cccc3ccccc23)c1 | - | - | - | - | - | -
Cc1nc2nc(-c3cccs3)[nH]c2cc1Br | - | - | 43 | - | - | -
